The source made the active and inactive calls. No cut-off for these calls is given here. Where only a bound is given, the exact number is not on record here.

Consider 18 compounds from ChEMBL document CHEMBL1641411, “Synthesis and optimization of novel 4,4-disubstituted cyclohexylbenzamide derivatives as potent 11β-HSD1 inhibitors” (Bioorg Med Chem Lett, 2011).

A short description of data set [1]: Metabolic stability in rat liver microsomes assessed as compound turnover at 30 mins. The class given is ADME, Microsome. The conditions noted are these: read-out: Stability. Summed up:
(§1)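 Compounds incubated with human or rat liver microsomes; percent turnover of parent measured at 30 min.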
In general terms: Microsomes from liver hold many membrane-bound enzymes, among them those of drug oxidation.

The nature of data set [2]: Metabolic stability in human liver microsomes assessed as compound turnover at 30 mins. The class given is ADME, Microsome. The conditions noted are these: read-out: Stability. The method in brief: as §1
For data set [3], the system named is Rattus norvegicus. Put plainly: Ex vivo inhibition of 11beta-HSD1 in Sprague-Dawley rat assessed as inhibition of conversion of [3H]cortisone to [3H]cortisol at 100 mg/kg, po. Type of data set: functional. Summed up:
(§2)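 Sprague–Dawley rats dosed orally at 4, 20 or 100 mg/kg; killed 2 h post-dose. Epididymal fat isolated and incubated in media containing [3H]-cortisone; rat 11β-HSD1 activity read as [3H]-cortisol formed. Reported as % inhibition over vehicle-dosed animals.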

In data set [4] the target is 11-beta-hydroxysteroid dehydrogenase 1 (Rattus norvegicus, UniProt P16232). Nature of the data set: Inhibition of rat 11beta-HSD1 assessed as inhibition of conversion of [3H]cortisone to [3H]cortisol by scintillation proximity assay. A general note: SPA uses beads or plates that emit light when radiolabelled molecules are held near them.
Sequence of 11-beta-hydroxysteroid dehydrogenase 1 (P16232 whole entry): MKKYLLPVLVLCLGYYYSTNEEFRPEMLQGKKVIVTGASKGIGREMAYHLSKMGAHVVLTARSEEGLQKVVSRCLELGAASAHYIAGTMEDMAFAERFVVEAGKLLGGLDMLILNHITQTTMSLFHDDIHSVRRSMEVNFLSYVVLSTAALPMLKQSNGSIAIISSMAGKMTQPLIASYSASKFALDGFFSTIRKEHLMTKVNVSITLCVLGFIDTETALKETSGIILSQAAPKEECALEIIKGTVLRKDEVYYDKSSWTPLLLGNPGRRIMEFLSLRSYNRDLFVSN
Data set [5] relates to Rattus norvegicus. Put plainly: Ex vivo inhibition of 11beta-HSD1 in Sprague-Dawley rat assessed as inhibition of conversion of [3H]cortisone to [3H]cortisol at 20 mg/kg, po. The class given is functional. The method in brief: as §2
Data set [6] in a line: Volume of distribution at steady state in rat at 0.5 mg/kg, iv and 2 mg/kg, po. Type of data set: ADME, organism-based. The note with it: in vivo, read-out: Vdss. The method in brief:
(§3)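 Rat PK: single iv dose of 0.5 mg/kg, with a separate oral dose of 2.0 mg/kg. Clearance, Vdss and half-life come from the iv arm. Oral AUC and %F come from the po arm.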

The nature of data set [7]: Half life in rat at 0.5 mg/kg, iv. The class given is ADME, organism-based. The arrangement: dose 0.5 mg/kg, route intravenous. The note with it: in vivo. The method in brief: as §3
Data set [8] deals with Rattus norvegicus. Nature of the data set: Ex vivo inhibition of 11beta-HSD1 in Sprague-Dawley rat assessed as inhibition of conversion of [3H]cortisone to [3H]cortisol at 4 mg/kg, po. Type of data set: functional. Summed up:
as §2

The nature of data set [9]: Oral bioavailability in rat at 2 mg/kg. The class given is ADME, organism-based. The conditions noted are these: in vivo. Summed up: as §3
The nature of data set [10]: AUC in rat at 2 mg/kg, po. The class given is ADME, organism-based. The arrangement: dose 2 mg/kg, route oral. The note with it: plasma. The method in brief:
as §3

Data set [11] can be described thus: Clearance in rat at 0.5 mg/kg, iv and 2 mg/kg, po. The conditions noted are these: in vivo. Type of data set: ADME, organism-based. The method in brief: as §3
In data set [12] the target is T1, Nuclear receptor subfamily 1 group I member 2 (Homo sapiens, UniProt O75469).
T1 sequence (O75469 whole entry): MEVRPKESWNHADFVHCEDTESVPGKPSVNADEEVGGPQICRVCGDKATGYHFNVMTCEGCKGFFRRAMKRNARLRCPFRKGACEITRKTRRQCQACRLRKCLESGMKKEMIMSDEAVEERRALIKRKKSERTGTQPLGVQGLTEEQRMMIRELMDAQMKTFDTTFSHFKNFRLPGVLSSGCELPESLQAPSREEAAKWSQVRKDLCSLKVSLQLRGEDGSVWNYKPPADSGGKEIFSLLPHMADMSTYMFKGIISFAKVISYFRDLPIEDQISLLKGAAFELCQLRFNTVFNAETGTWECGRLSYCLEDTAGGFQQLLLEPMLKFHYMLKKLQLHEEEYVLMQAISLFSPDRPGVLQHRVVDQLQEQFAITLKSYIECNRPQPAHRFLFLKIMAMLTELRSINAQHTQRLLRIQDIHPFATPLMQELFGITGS
Nature of the data set: Activation of PXR relative to control. The arrangement: concentration or dose not given beside the values. The method in brief: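 PXR activation measured with compound at 2 µM, expressed as % of control.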

A short description of data set [13]: Plasma concentration in cynomolgus monkey at 20 mg/kg, po after 2 hrs by LC/MS/MS analysis. Type of data set: ADME, organism-based, Macaca fascicularis. Further details: dose 20 mg/kg, route oral. The method in brief:
(§4)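 Monkeys given oral doses of 4, 20 or 100 mg/kg in 1% methylcellulose/1% Tween 80 in sterile water, 5–6 animals per group. Plasma collected 2 h after dosing for drug concentration.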

Data set [14] in a line: Plasma concentration in cynomolgus monkey at 4 mg/kg, po after 2 hrs by LC/MS/MS analysis. The class given is ADME, organism-based, Macaca fascicularis. The arrangement: dose 4 mg/kg, route oral. The method in brief:
as §4

Data set [15] in a line: Plasma concentration in cynomolgus monkey at 100 mg/kg, po after 2 hrs by LC/MS/MS analysis. The class given is ADME, organism-based, Macaca fascicularis. The arrangement: dose 100 mg/kg, route oral. Summed up: as §4
The subject of the next data set is Cynomolgus monkey. The note with it: Macaca fascicularis; 4 to 100 mg/kg.
The nature of data set [16]: Bioavailability in cynomolgus monkey. The conditions noted are these: in vivo. Type of data set: ADME, organism-based, Macaca fascicularis.
Data set [17] in a line: Clearance in cynomolgus monkey. Type of data set: ADME, organism-based, Macaca fascicularis. The conditions noted are these: in vivo.
Data set [18] in a line: Inhibition of cynomolgus monkey 11beta-HSD1 assessed as inhibition of conversion of [3H]cortisone to [3H]cortisol by scintillation proximity assay. Further details: species or system Macaca fascicularis.

For `C[C@](O)(c1ccc(C(=O)N(C2CC2)[C@H]2CC[C@](CCC#N)(c3ccccc3)CC2)cc1)C(F)(F)F`, the figures for the metabolised at 0.5 h in data set [1] and in data set [2] were 51% and 10%, respectively.
With `C[C@](O)(c1ccc(C(=O)N(C2CC2)[C@H]2CC[C@](COC(N)=O)(c3cscn3)CC2)cc1)C(F)(F)F`, in the data set with Rattus norvegicus [3], the inhibition in vivo (as a rule, the relative decrease from the control value, in per cent) at 100 mg/kg is 75%. Also, the IC50 (as a rule, the concentration that inhibits the measured activity by half) in data set [4] amounted to 30 nM. The metabolised at 0.5 h in [1] and in data set [2] was below 10% each time. The inhibition in vivo at 20 mg/kg in the data set with Rattus norvegicus [5] amounted to 38%. In addition, the Vd in data set [6] is 3.7 L/kg. The half-life – broadly, the time in which the quantity being followed falls by half – in [7] was 270 min. Moreover, the inhibition in vivo at 4 mg/kg in the data set with Rattus norvegicus [8] was 6%. Also, the bioavailability (usually dose-corrected exposure relative to a reference, in per cent) in data set [9] is 25%. For the same compound, in [10], the AUC (usually concentration integrated over time) amounted to 618 ng·h/mL. Further, the clearance in data set [11] was 13.7 mL/min/kg.
For `C[C@](O)(c1ccc(C(=O)N(C2CC2)[C@H]2CC[C@](CCC(N)=O)(c3ccccn3)CC2)cc1)C(F)(F)F`, the metabolised at 0.5 h in data set [1] and in data set [2] was below 10% in each case.
`C[C@](O)(c1ccc(C(=O)N(C2CC2)[C@H]2CC[C@](CC#N)(c3ccccc3)CC2)cc1)C(F)(F)F` came in with an Activity in [12] of 9%. For the same compound, the metabolised at 0.5 h in data set [1] was found to be 17%; in data set [2], 19%.
On to `C[C@](O)(c1ccc(C(=O)N(C2CC2)[C@H]2CC[C@](CNS(C)(=O)=O)(c3ccccc3)CC2)cc1)C(F)(F)F`, for which the Activity in [12] was below 5%. For the same compound, the metabolised at 0.5 h is 21% in data set [1] and below 10% in [2].
As to `C[C@](O)(c1ccc(C(=O)N(C2CC2)[C@H]2CC[C@](CCC(N)=O)(c3ccccc3F)CC2)cc1)C(F)(F)F`, the metabolised at 0.5 h in data set [1] and in data set [2] was below 10% throughout.
With `C[C@](O)(c1ccc(C(=O)N(C2CC2)[C@H]2CC[C@](COC(N)=O)(c3ccccc3)CC2)cc1)C(F)(F)F`, in the data set with Rattus norvegicus [3], the inhibition in vivo at 100 mg/kg was determined as 71%. Also, the IC50 in [4] stood at 86 nM. Also, in data set [12], the Activity is recorded as below 5%. The metabolised at 0.5 h in data set [1] and in [2] was below 10% throughout. In addition, the inhibition in vivo at 20 mg/kg with Rattus norvegicus [5] came out at 43%. In addition, the Vd in [6] amounted to 1 L/kg. Further, in data set [7], the half-life was 234 min. For the same compound, in the data set with Rattus norvegicus [8], the inhibition in vivo at 4 mg/kg worked out at 23%. Further, the bioavailability in data set [9] was 20%. Moreover, the area under the curve (AUC) in data set [10] came to 2770 ng·h/mL. The compound also showed a clearance in data set [11] of 2.67 mL/min/kg.
The compound `CC(=O)NC[C@]1(c2ccccc2)CC[C@H](N(C(=O)c2ccc([C@](C)(O)C(F)(F)F)cc2)C2CC2)CC1` showed an Activity in data set [12] below 5%. Further, the metabolised at 0.5 h in data set [1] and in data set [2] was below 10% throughout.
For `C[C@](O)(c1ccc(C(=O)N(C2CC2)[C@H]2CC[C@](CC(N)=O)(c3ccccc3)CC2)cc1)C(F)(F)F`, in data set [12], the Activity is recorded as below 5%. For the same compound, the metabolised at 0.5 h in [1] and in data set [2] was below 10% in each case.
As to `C[C@](O)(c1ccc(C(=O)N(C2CC2)[C@H]2CC[C@](COC(N)=O)(c3ccc(F)cc3)CC2)cc1)C(F)(F)F`, the metabolised at 0.5 h in [1] and in data set [2] was below 10% in each case.
For the compound `C[C@](O)(c1ccc(C(=O)N(C2CC2)[C@H]2CC[C@](CO)(c3ccccc3)CC2)cc1)C(F)(F)F`, the Activity in [12] is below 5%. The metabolised at 0.5 h was determined as 32% in data set [1] and 10% in data set [2].
For `C[C@](O)(c1ccc(C(=O)N(C2CC2)[C@H]2CC[C@](CCC(N)=O)(c3ccc(F)cc3)CC2)cc1)C(F)(F)F`, the metabolised at 0.5 h in data set [1] and in data set [2] was below 10% each time.
In data set [12], `C[C@](O)(c1ccc(C(=O)N(C2CC2)[C@H]2CC[C@](CCO)(c3ccccc3)CC2)cc1)C(F)(F)F` yielded an Activity of 6%. Further, the metabolised at 0.5 h in data set [1] and in data set [2] was below 10% each time.
Consider `C[C@](O)(c1ccc(C(=O)N(C2CC2)[C@H]2CC[C@](COC(N)=O)(c3ccccc3F)CC2)cc1)C(F)(F)F`, for which the inhibition in vivo at 100 mg/kg with Rattus norvegicus [3] is 70%. In addition, the IC50 in data set [4] came to 144 nM. For the same compound, the metabolised at 0.5 h in [1] and in data set [2] was below 10% each time. Also, the inhibition in vivo at 20 mg/kg in the data set on Rattus norvegicus [5] worked out at 43%. Further, the Vd in [6] amounted to 1.28 L/kg. This compound also had a half-life in [7] of 312 min. In the data set on Rattus norvegicus [8], the inhibition in vivo at 4 mg/kg was determined as 27%. In data set [9], this compound registered a bioavailability of 48%. Moreover, the AUC in data set [10] is 6790 ng·h/mL. This compound also showed a clearance in [11] of 2.5 mL/min/kg.
Compound `C[C@](O)(c1ccc(C(=O)N(C2CC2)[C@H]2CC[C@](O)(C3CC3)CC2)cc1)C(F)(F)F` came in with an Activity in [12] below 5%. The metabolised at 0.5 h in [1] and in data set [2] was below 10% in each case.
For the compound `C[C@](O)(c1ccc(C(=O)N(C2CC2)[C@H]2CC[C@](COC(N)=O)(c3ccc(F)cn3)CC2)cc1)C(F)(F)F`, the metabolised at 0.5 h in data set [1] and in data set [2] was below 10% in each case.
Consider `C[C@](O)(c1ccc(C(=O)N(C2CC2)[C@H]2CC[C@](CCC(N)=O)(c3ccccc3)CC2)cc1)C(F)(F)F`, for which the concentration at 2 h in data set [13] amounted to 2000 ng/mL; in data set [14] it was 151 ng/mL; in data set [15], 1710 ng/mL. Moreover, the inhibition result in the data set with Cynomolgus monkey was “Active”. This compound displayed an Activity in data set [12] below 5%. The compound also registered a bioavailability in data set [16] of 81%. The metabolised at 0.5 h in data set [1] and in [2] was below 10% each time. In addition, in [17], the clearance was 1 mL/min/kg. Besides, the IC50 in data set [18] amounted to 22 nM.
On to `C[C@](O)(c1ccc(C(=O)N(C2CC2)[C@H]2CC[C@](COC(N)=O)(c3ccccn3)CC2)cc1)C(F)(F)F`, for which the inhibition in vivo at 100 mg/kg in the data set with Rattus norvegicus [3] was 72%. In [4], the IC50 is 220 nM. Further, the metabolised at 0.5 h in data set [1] and in data set [2] was below 10% throughout. Moreover, the inhibition in vivo at 20 mg/kg with Rattus norvegicus [5] was 44%. Besides, the Vd in data set [6] came to 1.24 L/kg. Also, the half-life in [7] is 252 min. In the data set on Rattus norvegicus [8], the inhibition in vivo at 4 mg/kg amounted to 14%. Moreover, in data set [9], the bioavailability stood at 64%. This compound gave an AUC in [10] of 6180 ng·h/mL. This compound also gave a clearance in data set [11] of 3.5 mL/min/kg.
